These results are taken from ChEMBL document CHEMBL3102713, “The cytotoxic effect of 2-acylated-1,4-naphthohydroquinones on leukemia/lymphoma cells” (Bioorg Med Chem, 2014).

The subject of assay [1] is Ramos. The assay is described as follows: Cytotoxicity against human Ramos cells assessed as cell viability after 72 hrs by MTS assay. Format: functional, cell-based. Summed up: (§1)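 Cells seeded at 10,000 per well in 96-well plates; leukemia/lymphoma lines in RPMI, Hs27 fibroblasts in DMEM, both with 10% heat-inactivated FBS, penicillin and streptomycin, 37 °C, 5% CO2. Exposed to doubling concentrations from 1.56 to 100 µM for 72 h, then MTS added for 4 h. Absorbance read at 490 nm, reference 650 nm, cell-free background subtracted. Viability expressed relative to 1% DMSO solvent control. Eight replicates. IC50 is the concentration giving 50% inhibition of formazan conversion versus untreated cells.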
For orientation: Tetrazolium assays rely on reduction of a dye to a coloured formazan, in cell work by metabolically active cells.

In assay [2] the test system is Jurkat. The assay is described as follows: Cytotoxicity against human Jurkat cells assessed as cell viability after 72 hrs by MTS assay. The assay is classed as functional, cell-based. Summed up: as §1
A short description of assay [3]: Cytotoxicity against human NALM6 cells assessed as cell viability after 72 hrs by MTS assay. The assay is classed as functional, cell-based. The note with it: NALM-6, 72 h. Summed up: as §1
The subject of assay [4] is CCRF-CEM. The assay is described as follows: Cytotoxicity against human CCRF-CEM cells assessed as cell viability after 72 hrs by MTS assay. The assay is classed as functional, cell-based. Summed up: as §1
The test system of assay [5] is HS27. The assay is described as follows: Cytotoxicity against human HS27 cells assessed as cell viability after 72 hrs by MTS assay. The note with it: HS27, 72 h. Format: cell-based. The gist of the method:
as §1

Assay [6] deals with CCRF-CEM. The assay is described as follows: Cytotoxicity against human CCRF-CEM cells assessed as mitochondrial membrane depolarization at 10 uM after 8 hrs by JC-1 red/green staining-based flow cytometry analysis (reference value: 3.3%). Format: functional. (In general: In flow cytometry, cells or beads pass a laser one at a time.)
For assay [7], the system named is CCRF-CEM. The assay is described as follows: Cytotoxicity against human CCRF-CEM cells assessed as mitochondrial membrane depolarization at 10 uM after 6 hrs by JC-1 red/green staining-based flow cytometry analysis (reference value: 3.3%). Format: functional.
The subject of assay [8] is CCRF-CEM. The assay is described as follows: Induction of apoptosis in human CCRF-CEM cells assessed as caspase 3 activation at 10 uM after 8 hrs by measuring necrotic cells using flow cytometric analysis relative to control. Format: functional.
For assay [9], the system named is CCRF-CEM. The assay is described as follows: Cytotoxicity against human CCRF-CEM cells assessed as mitochondrial membrane depolarization at 10 uM by JC-1 red/green staining-based flow cytometry analysis. The note with it: TDE = time-dependent effect. Format: functional, cell-based.
In assay [10] the test system is CCRF-CEM. The assay is described as follows: Cytotoxicity against human CCRF-CEM cells assessed as intact mitochondrial membrane potential at 10 uM after 6 hrs by JC-1 red/green staining-based flow cytometry analysis (reference value: 96.7%). Format: functional.
Assay [11] deals with CCRF-CEM. The assay is described as follows: Induction of apoptosis in human CCRF-CEM cells using fluorogenic substrate assessed as caspase 3 activation at 1 uM after 8 hrs by measuring viable cells using flow cytometric analysis (reference value: 96.1%).
Assay [12] relates to CCRF-CEM. The assay is described as follows: Induction of apoptosis in human CCRF-CEM cells assessed as caspase 3 activation at 10 uM after 8 hrs by measuring late apoptotic cells using flow cytometric analysis relative to control. Format: functional.
In assay [13] the test system is CCRF-CEM. The assay is described as follows: Induction of apoptosis in human CCRF-CEM cells assessed as viable cells at 10 uM after 72 hrs by measuring phosphatidylserine translocation using annexin V-FITC/propidium iodide staining-based flow cytometric analysis (reference value: 98.7%). The assay is classed as functional. As to conditions: read-out: Activity.
Assay [14] concerns CCRF-CEM. The assay is described as follows: Induction of apoptosis in human CCRF-CEM cells assessed as late apoptotic cells at 10 uM after 72 hrs by measuring phosphatidylserine translocation using annexin V-FITC/propidium iodide staining-based flow cytometric analysis (reference value: 0.1%). Format: functional.
Assay [15] deals with CCRF-CEM. The assay is described as follows: Induction of apoptosis in human CCRF-CEM cells using fluorogenic substrate assessed as caspase 3 activation at 10 uM after 8 hrs by measuring early apoptotic cells using flow cytometric analysis (reference value: 3.9%). Format: functional.
The subject of assay [16] is CCRF-CEM. The assay is described as follows: Cytotoxicity against human CCRF-CEM cells assessed as intact mitochondrial membrane potential at 10 uM after 8 hrs by JC-1 red/green staining-based flow cytometry analysis (reference value: 96.7%). The assay is classed as functional.
The test system of assay [17] is CCRF-CEM. The assay is described as follows: Induction of apoptosis in human CCRF-CEM cells assessed as early apoptotic cells at 10 uM after 72 hrs by measuring phosphatidylserine translocation using annexin V-FITC/propidium iodide staining-based flow cytometric analysis (reference value: 0.8%). Format: functional.
The subject of assay [18] is CCRF-CEM. The assay is described as follows: Induction of apoptosis in human CCRF-CEM cells assessed as necrotic cells at 10 uM after 72 hrs by measuring phosphatidylserine translocation using annexin V-FITC/propidium iodide staining-based flow cytometric analysis (reference value: 0.4%). Format: functional.
For assay [19], the system named is CCRF-CEM. The assay is described as follows: Induction of apoptosis in human CCRF-CEM cells assessed as necrotic cells at 50 uM after 72 hrs by measuring phosphatidylserine translocation using annexin V-FITC/propidium iodide staining-based flow cytometric analysis (reference value: 0.4%). The assay is classed as functional.
Assay [20] deals with CCRF-CEM. The assay is described as follows: Induction of apoptosis in human CCRF-CEM cells assessed as early apoptotic cells at 50 uM after 72 hrs by measuring phosphatidylserine translocation using annexin V-FITC/propidium iodide staining-based flow cytometric analysis (reference value: 0.8%). The assay is classed as functional.
In assay [21] the test system is CCRF-CEM. The assay is described as follows: Induction of apoptosis in human CCRF-CEM cells assessed as viable cells at 50 uM after 72 hrs by measuring phosphatidylserine translocation using annexin V-FITC/propidium iodide staining-based flow cytometric analysis (reference value: 98.7%). The assay is classed as functional. As to conditions: read-out: Activity.
The subject of assay [22] is CCRF-CEM. The assay is described as follows: Induction of apoptosis in human CCRF-CEM cells assessed as late apoptotic cells at 50 uM after 72 hrs by measuring phosphatidylserine translocation using annexin V-FITC/propidium iodide staining-based flow cytometric analysis (reference value: 0.1%). The assay is classed as functional.
Assay [23] has as its system CCRF-CEM. The assay is described as follows: Induction of apoptosis in human CCRF-CEM cells using fluorogenic substrate assessed as caspase 3 activation at 50 uM after 8 hrs by measuring early apoptotic cells using flow cytometric analysis (reference value: 6.1%). The assay is classed as functional. The gist of the method:
(§2)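 CEM cells were seeded at 50,000 per well in RPMI with 10% FBS and exposed for 8 h at 37 °C, with CCCP (50 µM) as positive control and untreated and 1% DMSO controls. Cells were labelled with NucView 488 caspase-3/7 live-cell fluorogenic substrate. Green-positive cells were counted by flow cytometry (FL1 vs FL2 dot plots), about 10,000 events per sample, in triplicate.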

The subject of assay [24] is CCRF-CEM. The assay is described as follows: Cytotoxicity against human CCRF-CEM cells assessed as mitochondrial membrane depolarization at 50 uM after 8 hrs by JC-1 red/green staining-based flow cytometry analysis (reference value: 3.3%). Format: functional.
Assay [25] relates to CCRF-CEM. The assay is described as follows: Induction of apoptosis in human CCRF-CEM cells using fluorogenic substrate assessed as caspase 3 activation at 50 uM after 8 hrs by measuring late apoptotic cells using flow cytometric analysis relative to control. The assay is classed as functional. Summed up: as §2
In assay [26] the test system is CCRF-CEM. The assay is described as follows: Induction of apoptosis in human CCRF-CEM cells assessed as caspase 3 activation at 50 uM after 8 hrs by measuring necrotic cells using flow cytometric analysis relative to control. Format: functional. Summed up: as §2
Assay [27] concerns CCRF-CEM. The assay is described as follows: Induction of apoptosis in human CCRF-CEM cells using fluorogenic substrate assessed as caspase 3 activation at 50 uM after 8 hrs by measuring viable cells using flow cytometric analysis (reference value: 93.9%). The assay is classed as functional. Summed up: as §2
The test system of assay [28] is CCRF-CEM. The assay is described as follows: Cytotoxicity against human CCRF-CEM cells assessed as intact mitochondrial membrane potential at 50 uM after 8 hrs by JC-1 red/green staining-based flow cytometry analysis (reference value: 96.7%). The assay is classed as functional.

As usually defined, the IC50 is the concentration needed to halve the response being measured. On to `Cc1ccc(C(=O)c2cc(O)c3ccccc3c2O)cc1`, for which the IC50 stood at 0.52 µM in assay [1]; 3.35 µM in assay [2]; 2.41 µM in [3]; 0.74 µM in assay [4]; 4.37 µM in assay [5].
On to `CCC(=O)c1cc(O)c2ccccc2c1O`, for which the half-inhibitory concentration (IC50) in [1] came out at 2.49 µM; in assay [2], 4.54 µM; in [3], 2.02 µM; in assay [4], 3.95 µM; in [5], 18 µM.
`CCCCCCCCCCCC(=O)c1cc(O)c2ccccc2c1O`: the Activity in assay [6] was 62.3%; in assay [7] it was 36.8%; in assay [8], 0%; in assay [9] it was “tde”; in assay [10], 63.2%; in assay [11] it was 64.8%. Further, the Activity was determined as 0% in assay [12]; 3.7% in [14]; 35.2% in [15]; 37.7% in assay [16]; 92.8% in assay [17]; 3% in assay [18]. Besides, the IC50 in assay [1] was determined as 0.98 µM; in assay [2] it was 6.56 µM; in [3] it was 5.8 µM; in assay [4], 5.99 µM; in assay [5], 43.8 µM. Besides, the viability at 10 µM in [13] came out at 0.5%.
For the compound `C/C=C/C(=O)c1cc(O)c2ccccc2c1O`, the Activity in assay [19] worked out at 19.8%; in [20], 1.3%; in assay [22], 0.4%. In addition, the half-inhibitory concentration (IC50) in assay [1] turned out to be 4.25 µM; in [2], 6.24 µM; in assay [3], 4.63 µM; in assay [4] it was 3.19 µM; in assay [5], 37.1 µM. In [21], the viability at 50 µM was 78.6%.
`O=C(c1ccccc1)c1cc(O)c2ccccc2c1O`: the 50% inhibitory concentration (IC50) in assay [1] stood at 4.13 µM; in assay [2] it was 6.35 µM; in [3] it was 2.58 µM; in assay [4] it was 5.44 µM; in assay [5], 8.3 µM.
For the compound `N#CC(C#N)=NNc1cccc(Cl)c1` [CARBONYL CYANIDE M-CHLOROPHENYLHYDRAZONE], the Activity in assay [23] is recorded as 32.6%; in assay [24], 100%; in [25], 1.1%; in assay [26] it was 0%; in assay [27] it was 66.3%; in assay [28] it was 0%.
`COc1ccc(C(=O)c2cc(O)c3ccccc3c2O)cc1`: the IC50 in assay [1] is 0.66 µM; in [2] it was 2.78 µM; in assay [3], 0.88 µM; in assay [4], 0.01 µM; in [5] it was 4.97 µM.
For `CC(=O)c1cc(O)c2ccccc2c1O`, in that order: 0.75 µM, 5.6 µM, 5.09 µM, 5.24 µM and 9.87 µM.
